{"data": "Assay results pooled from the literature", "target": "Cytochrome P450 2C8 (CYP2C8, Homo sapiens, UniProt P10632)", "effect on": "enzyme activity", "action": "inhibitor", "note": "Compare with care: the assays were run in different laboratories. pIC50, pKi: −log10 of the molar value."}
{"Compound": "CCc1cc(/C(C)=N/OCc2ccc(C3CCCCC3)c(C(F)(F)F)c2)ccc1CN1CC(C(=O)O)C1", "system": "human, liver microsomes", "setting": "20 min", "measurement": "pIC50", "value": "< 5.96"}
{"Compound": "NS(=O)(=O)NCCNc1nonc1C(=NO)Nc1ccc(F)c(Br)c1", "measurement": "pIC50", "value": "< 5.00"}
{"Compound": "Cc1ccc2nc(-c3ccccc3)c(CNc3ccc(F)cc3)n2c1", "measurement": "pIC50", "value": 6.00}
{"Compound": "N#C[C@H](C[C@@H]1CCCNC1=O)NC(=O)[C@H](CC1CC1)NC(=O)c1cc2cccc(Cl)c2[nH]1", "system": "human, liver microsomes", "measurement": "pIC50", "value": 5.41}
{"Compound": "Cc1cc(C)c2c(c1)[C@@H](N(Cc1cc(C(F)(F)F)cc(C(F)(F)F)c1)c1nnn(C)n1)CCCN2C[C@H]1CC[C@H](C(=O)O)CC1", "system": "human, liver microsomes", "setting": "pH 7.4", "measurement": "pKi", "value": 5.89}
{"Compound": "COc1ccn2c(Nc3ccccc3F)c(-c3ccncn3)nc2c1", "measurement": "pIC50", "value": 6.00}
{"Compound": "Ic1ccc(CSCn2ccnc2)cc1", "setting": "30 min, pH 7.4", "measurement": "pIC50", "value": 6.25}
{"Compound": "C[C@@H](c1ccc2nccn2c1)n1nnc2ncc(-c3cnn(C)c3)nc21", "system": "human, liver microsomes", "setting": "pH 7.4", "measurement": "pIC50", "value": 4.80}
{"Compound": "Cc1cc2c(F)c(Oc3ncnn4cc(OC[C@@H](C)O)c(C)c34)ccc2[nH]1", "assay": "fluorescence", "setting": "15 min", "measurement": "pIC50", "value": 5.51}
{"Compound": "C=CC(=O)Nc1cc(Nc2nccc(Nc3cc(Cl)c(F)cc3C(C)(C)O)n2)c(OC)cc1N1CC[C@@H](N(C)C)C1", "system": "human, liver microsomes", "measurement": "pIC50", "value": "< 4.52"}
